For experiment [1], the system named is Aspergillus fumigatus. As to the kind of experiment: In vitro antifungal activity against Aspergillus fumigatus 8004 by broth microdilution method. It counts as functional. The method, boiled down:
(§1)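 Broth microdilution run to NCCLS M27-A guidelines. MIC read per that standard.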
In general terms: Dilution methods test growth across graded concentrations, often in twofold steps.

Experiment [2] deals with Aspergillus fumigatus. As to the kind of experiment: In vitro antifungal activity against Aspergillus fumigatus FP1305 by broth microdilution method. It counts as functional. The method, boiled down: as §1
In experiment [3] the test system is Candida albicans. Description: In vitro antifungal activity against Candida albicans 13004 by broth microdilution method. It counts as functional. A digest of the protocol:
as §1

For experiment [4], the system named is Candida albicans. Description: In vitro antifungal activity against Candida albicans FP633 by broth microdilution method. It counts as functional. A digest of the protocol: as §1
The species named for experiment [5] is Mus musculus. Description: Ability to hemolyze ICR mouse RBCs at 1 mg/mL using microtiter red blood cell hemolysis assay.
The subject of experiment [6] is Mus musculus. As to the kind of experiment: Compound was evaluated in vivo for antifungal activity and efficacy in disseminated murine candidiasis was determined. It counts as functional.
Experiment [7] concerns Candida albicans. Description: In vitro antifungal activity against Candida albicans FP579 by agar dilution method using Sabouraud Dextrose agar. It counts as functional. The method, boiled down:
(§2)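 Agar dilution on Sabouraud Dextrose agar. MIC taken as the lowest concentration that inhibits visible growth.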
On the technique in general: In agar dilution, organisms are placed on agar that contains the substance at set levels.

The test system of experiment [8] is Candida albicans. Description: In vitro Antifungal activity against Candida albicans FP633 by agar dilution method using Sabouraud Dextrose agar. It counts as functional. A digest of the protocol:
as §2

Experiment [9] relates to Meyerozyma guilliermondii. Description: In vitro antifungal activity against Candida guilliermondii FP587 by agar dilution method using Sabouraud Dextrose agar. It counts as functional. A digest of the protocol: as §2
The next experiment deals with Candida parapsilosis. Description: In vitro antifungal activity against Candida parapsilosis 15001 by agar dilution method using Sabouraud Dextrose agar. It is filed as functional. The following applies: Lodderomyces parapsilosis. The method, boiled down:
as §2

The next experiment concerns Candida tropicalis. Description: In vitro antifungal activity against Candida tropicalis 8001 by agar dilution method using Sabouraud Dextrose agar. It is filed as functional. The method, boiled down: as §2

≈ marks a conversion by molar mass, not a printed value.

For `CCCCCCCCCCCCC[C@H](CC(=O)N[C@H](C(=O)N[C@H](C)C(=O)N[C@@H](Cc1ccc(OCC(=O)NCCN)cc1)C(=O)N[C@H](C(=O)N1C[C@H](O)C[C@H]1C(=O)N[C@H](C(=O)N[C@H](C(=O)N1CC[C@H](O)[C@H]1C(=O)N[C@H](C(=O)NCC(=O)N[C@H](C(N)=O)[C@@H](C)O)[C@H](O)CC(N)=O)[C@@H](C)O)[C@@H](C)O)C(C)C)[C@@H](C)O)OC(=O)[C@@H](C)CCCN.Cl`, the MIC (in general, the smallest concentration in the dilution series that meets the test's criterion for growth inhibition) in the experiment with Aspergillus fumigatus [1] worked out at 1 µg/mL; with Aspergillus fumigatus [2] it was 0.5 µg/mL; in the experiment with Candida albicans [3], 1 µg/mL; against Candida albicans [4], 1 µg/mL. This molecule came in with a Hemolytic activity in the experiment filed under Mus musculus [5] of 45%.
For `CCCCCCCCCCCCC[C@H](CC(=O)N[C@H](C(=O)N[C@@H](C)C(=O)N[C@@H](Cc1ccc(OCC(=O)O)c(NC(=O)CCN)c1)C(=O)N[C@H](C(=O)N1C[C@H](O)C[C@H]1C(=O)N[C@@H](C(=O)N[C@H](C(=O)N1CC[C@H](O)[C@H]1C(=O)N[C@H](C(=O)NCC(=O)N[C@H](C(N)=O)[C@@H](C)O)[C@H](O)CC(N)=O)[C@@H](C)O)[C@@H](C)O)C(C)C)[C@@H](C)O)OC(=O)[C@@H](C)CCCN.Cl`, the MIC in the experiment on Aspergillus fumigatus [1] stood at 0.5 µg/mL; against Aspergillus fumigatus [2], 0.125 µg/mL; against Candida albicans [3] it was 0.5 µg/mL; in the experiment on Candida albicans [4] it was 0.5 µg/mL. Besides, the ED50 (commonly the dose at which the effect has come halfway, by size or by number of responders) in the experiment with Mus musculus [6] was determined as 0.72 mg/kg. Besides, the Hemolytic activity in the experiment filed under Mus musculus [5] is listed as 23%.
In the case of `CCCCCCCCCCCCC[C@H](CC(=O)N[C@@H](C(=O)N[C@H](C)C(=O)N[C@@H](Cc1ccc(O)c(NC(=O)C[C@H](N)C(=O)O)c1)C(=O)N[C@H](C(=O)N1C[C@H](O)C[C@H]1C(=O)N[C@@H](C(=O)N[C@H](C(=O)N1CC[C@H](O)[C@H]1C(=O)N[C@H](C(=O)NCC(=O)N[C@@H](C(N)=O)[C@@H](C)O)[C@H](O)CC(N)=O)[C@@H](C)O)[C@@H](C)O)C(C)C)[C@@H](C)O)OC(=O)[C@@H](C)CCCN`, the minimum inhibitory concentration (MIC) came out at 0.5 µg/mL (≈ 0.298 µM) with Aspergillus fumigatus [1], 0.25 µg/mL (≈ 0.149 µM) against Aspergillus fumigatus [2], 1 µg/mL (≈ 0.595 µM) in the experiment on Candida albicans [3] and 0.5 µg/mL (≈ 0.298 µM) in the experiment on Candida albicans [4]. In the experiment on Mus musculus [6], this molecule showed a median effective dose (ED50) of 0.8 mg/kg. The Hemolytic activity in the experiment filed under Mus musculus [5] was 75%.
As to `CCCCCCCCCCCCC[C@H](CC(=O)N[C@@H](C(=O)N[C@H](C)C(=O)N[C@@H](Cc1ccc(O)c(NC(=O)CC[C@H](N)C(=O)O)c1)C(=O)N[C@H](C(=O)N1C[C@H](O)C[C@H]1C(=O)N[C@@H](C(=O)N[C@H](C(=O)N1CC[C@H](O)[C@H]1C(=O)N[C@H](C(=O)NCC(=O)N[C@@H](C(N)=O)[C@@H](C)O)[C@H](O)CC(N)=O)[C@@H](C)O)[C@@H](C)O)C(C)C)[C@@H](C)O)OC(=O)[C@@H](C)CCCN`, the minimum inhibitory concentration (MIC) came to 1 µg/mL (≈ 0.59 µM) against Aspergillus fumigatus [1], 0.5 µg/mL (≈ 0.295 µM) in the experiment with Aspergillus fumigatus [2], 0.5 µg/mL (≈ 0.295 µM) with Candida albicans [3] and 0.5 µg/mL (≈ 0.295 µM) in the experiment on Candida albicans [4]. In the experiment with Mus musculus [6], this molecule returned a median effective dose (ED50) of 1.02 mg/kg. Also, the Hemolytic activity in the experiment filed under Mus musculus [5] came to 60%.
As to `CCCCCCCCCCCCC[C@H](CC(=O)N[C@@H](C(=O)N[C@H](C)C(=O)N[C@@H](Cc1ccc(OCC(=O)N(C)C)cc1)C(=O)N[C@H](C(=O)N1C[C@H](O)C[C@H]1C(=O)N[C@@H](C(=O)N[C@H](C(=O)N1CC[C@H](O)[C@H]1C(=O)N[C@H](C(=O)NCC(=O)N[C@@H](C(N)=O)[C@@H](C)O)[C@H](O)CC(N)=O)[C@@H](C)O)[C@@H](C)O)C(C)C)[C@@H](C)O)OC(=O)[C@@H](C)CCCN`, the MIC in the experiment with Aspergillus fumigatus [1] came out at 1 µg/mL (≈ 0.612 µM); against Aspergillus fumigatus [2], 0.25 µg/mL (≈ 0.153 µM); in the experiment on Candida albicans [3], 1 µg/mL (≈ 0.612 µM); against Candida albicans [4], 0.5 µg/mL (≈ 0.306 µM). In the experiment filed under Mus musculus [5], this molecule showed a Hemolytic activity of 85%.
On to `CCCCCCCCCCCCC[C@H](CC(=O)N[C@@H](C(=O)N[C@H](C)C(=O)N[C@@H](Cc1ccc(OCC(=O)O)cc1)C(=O)N[C@H](C(=O)N1C[C@H](O)C[C@H]1C(=O)N[C@@H](C(=O)N[C@H](C(=O)N1CC[C@H](O)[C@H]1C(=O)N[C@H](C(=O)NCC(=O)N[C@@H](C(N)=O)[C@@H](C)O)[C@H](O)CC(N)=O)[C@@H](C)O)[C@@H](C)O)C(C)C)[C@@H](C)O)OC(=O)[C@@H](C)CCCN`, for which the MIC with Aspergillus fumigatus [1] worked out at 1 µg/mL (≈ 0.622 µM); in the experiment on Aspergillus fumigatus [2] it was 0.125 µg/mL (≈ 0.0777 µM); in the experiment on Candida albicans [3] it was 0.5 µg/mL (≈ 0.311 µM); against Candida albicans [4] it was 0.5 µg/mL (≈ 0.311 µM). For the same molecule, in the experiment filed under Mus musculus [5], the Hemolytic activity is recorded as 76%.
`CCCCCCCCCCCCC[C@H](CC(=O)N[C@@H](C(=O)N[C@H](C)C(=O)N[C@@H](Cc1ccc(O)c(N)c1)C(=O)N[C@H](C(=O)N1C[C@H](O)C[C@H]1C(=O)N[C@@H](C(=O)N[C@H](C(=O)N1CC[C@H](O)[C@H]1C(=O)N[C@H](C(=O)NCC(=O)N[C@@H](C(N)=O)[C@@H](C)O)[C@H](O)CC(N)=O)[C@@H](C)O)[C@@H](C)O)C(C)C)[C@@H](C)O)OC(=O)[C@@H](C)CCCN`: the MIC in the experiment on Candida albicans [7] was found to be 1.56 µg/mL (≈ 0.997 µM); with Candida albicans [8], 0.78 µg/mL (≈ 0.498 µM); in [9], 0.78 µg/mL (≈ 0.498 µM); in the experiment on Candida parapsilosis, 1.56 µg/mL (≈ 0.997 µM); against Candida tropicalis, 1.56 µg/mL (≈ 0.997 µM); in the experiment on Candida tropicalis (Candida tropicalis, read-out: MIC), 1.56 µg/mL (≈ 0.997 µM). In addition, the Hemolytic activity in the experiment filed under Mus musculus [5] is given as 100%.
